How the values were obtained:
[1] = Prodrug conversion in human liver S9 fraction assessed as DH5FU metabolite formation at 1.6 mM incubated for 1 hr in presence of NADPH by 19F-NMR based analysis; type: ADME, subcellular; conditions: s9, 1 h, 1600 µM
Summary of the method: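 Compound added as 150 mM stock in DMSO-d₆, preincubated 5 min at 37 °C with enzyme mixture, then NADPH added (1 mM) and incubated 1 h at 37 °C, 600 rpm; controls without NADPH and without enzymes. Stopped with EtOAc, dried under N₂, redissolved in DMSO-d₆, DH5FU detected by ¹⁹F NMR vs authentic sample.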

[2] = test system: BXPC-3; experiment: Antiproliferative activity against human BxPC-3 cells assessed as reduction in cell viability measured after 5 days by PrestoBlue reagent based assay; type: functional; conditions: BXPC-3, 120 h
Summary of the method: (§1)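 Cells in 10% FBS, 2 mM L-glutamine media at 37 °C, 5% CO₂ (HCT116 in McCoy's 5A, BxPC-3 in RPMI). Seeded at 3000 (HCT116) or 2500 (BxPC-3) cells/well and grown 48 h. Medium then replaced with drug-containing medium, 0.1% DMSO, for 5 d. PrestoBlue 10% v/v added for 1 h, fluorescence read ex 540/em 590 nm. Normalised to DMSO-only wells; sigmoidal variable-slope fit; n = 3.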

[3] = test system: HCT-116; experiment: Antiproliferative activity against human HCT-116 cells assessed as reduction in cell viability measured after 5 days by PrestoBlue reagent based assay; type: functional; conditions: HCT-116, 120 h; summary of the method: as §1
[4] = test system: HCT-116; experiment: Antiproliferative activity against human HCT-116 cells assessed as reduction in cell viability at 100 uM incubated for 5 days in presence of Pd-resins at 0.8 mg/ml by PrestoBlue dye based assay relative to control; type: functional; conditions: time 5 day
Summary of the method: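 HCT116 seeded at 750 cells/well and grown 48 h. Medium then replaced with fresh medium with or without Pd resins (20–160 μg per well; 0.2–1.4 mg/mL). Compound added as 5 μL of a 2 mM stock in 2% DMSO/medium, incubated 5 d. PrestoBlue fluorescence read; values normalised to untreated cells within each resin dilution.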

Compound	Drug metabolism [1]	EC50 [2] [µM]	EC50 [3] [µM]	Activity [4] [%]
O=c1[nH]cc(F)c(=O)[nH]1 [FLUOROURACIL]	Metabolite_Detected	0.14	0.5	
C#CCn1cc(F)c(=O)[nH]c1=O	Metabolite_Detected			14
